≈ marks a conversion by molar mass, not a printed value.
How the values were obtained:
Format in all cases: functional
Escherichia coli [1] = assay: Antimicrobial activity in Escherichia coli J53 strain
Outline: (§1)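 MICs were determined by Etest on Mueller-Hinton agar plates incubated at 37°C. Susceptibility was interpreted according to CLSI guidelines.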

Escherichia coli [2] = assay: microbe, parasite or virus in culture; details: TOP10
Escherichia coli [3] = assay: microbe, parasite or virus in culture; details: TOP10; remark: listed apart in the source
Escherichia coli [4] = assay: Antimicrobial activity in Escherichia coli TOP10 strain; outline: as §1
Escherichia coli [5] = assay: Antimicrobial activity in Escherichia coli DIH-1 expressing beta-lactamase VIM-19 by Etest
Outline: (§2)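 MICs read by Etest on Mueller-Hinton agar incubated at 37°C. Susceptibility was categorized according to CLSI guidelines. Transconjugants were obtained in E. coli J53 by liquid mating at 37°C, with selection on agar containing amoxicillin (50 μg/ml) and azide (100 μg/ml).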

Escherichia coli [6] = assay: microbe, parasite or virus in culture; details: TOP10; remark: listed apart in the source
Escherichia coli [7] = assay: Antimicrobial activity in Escherichia coli J53 transconjugate with Escherichia coli DIH-1 expressing natural plasmid containing beta-lactamase VIM-19
Outline: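 Transconjugants came from liquid mating-out at 37°C with azide-resistant E. coli J53 as recipient, selected on agar with amoxicillin (50 μg/ml) plus azide (100 μg/ml). MICs were then read by Etest on Mueller-Hinton agar at 37°C and interpreted per CLSI.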

Klebsiella pneumoniae [8] = assay: Antimicrobial activity in Klebsiella pneumoniae DIH-2 clinical isolate expressing beta-lactamase VIM-19 by Etest
Escherichia coli [9] = assay: microbe, parasite or virus in culture; details: TOP10; remark: listed apart in the source
Escherichia coli [10] = assay: Antimicrobial activity in Escherichia coli TOP10 hourbouring recombinant plasmid VIM-19 by Etest in presence of 4 ug/ml clavulanic acid; outline: as §2
Escherichia coli [11] = assay: Antimicrobial activity in Escherichia coli TOP10 strain in presence of 4 ug/ml clavulanic acid
Outline: (§3)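 MIC by Etest on Mueller-Hinton agar plates at 37°C, with susceptibility interpreted per CLSI guidelines.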

Escherichia coli [12] = assay: Antimicrobial activity in Escherichia coli DIH-1 expressing beta-lactamase VIM-19 by Etest in presence of 4 ug/ml clavulanic acid; outline: as §2
Escherichia coli [13] = assay: Antimicrobial activity in Escherichia coli J53 transconjugate with Escherichia coli DIH-1 expressing natural plasmid containing beta-lactamase VIM-19 in presence of 4 ug/ml clavulanic acid; outline: as §2
Klebsiella pneumoniae [14] = assay: Antimicrobial activity in Klebsiella pneumoniae DIH-2 clinical isolate expressing beta-lactamase VIM-19 by Etest in presence of 4 ug/ml clavulanic acid; outline: as §2
Escherichia coli [15] = assay: Antimicrobial activity in Escherichia coli TOP10 hourbouring recombinant plasmid VIM-4 by Etest in presence of 4 ug/ml clavulanic acid; outline: as §2
Escherichia coli [16] = assay: Antimicrobial activity in Escherichia coli J53 strain in presence of 4 ug/ml clavulanic acid; outline: as §3

Structure (SMILES)	MIC (Escherichia coli [1])	MIC (Escherichia coli [2])	MIC (Escherichia coli [3])	MIC (Escherichia coli [4])	MIC (Escherichia coli [5])	MIC (Escherichia coli [6])	MIC (Escherichia coli [7])	MIC (Klebsiella pneumoniae [8])	MIC (Escherichia coli [9])	MIC (Escherichia coli [10])	MIC (Escherichia coli [11])	MIC (Escherichia coli [12])	MIC (Escherichia coli [13])	MIC (Klebsiella pneumoniae [14])	MIC (Escherichia coli [15])	MIC (Escherichia coli [16])
C[C@@H](O)[C@H]1C(=O)N2C(C(=O)O)=C(S[C@@H]3CN[C@H](C(=O)Nc4cccc(C(=O)O)c4)C3)[C@H](C)[C@H]12	0.006 µg/mL (≈ 0.0126 µM)	2 µg/mL (≈ 4.21 µM)	2 µg/mL (≈ 4.21 µM)	0.006 µg/mL (≈ 0.0126 µM)	16 µg/mL (≈ 33.6 µM)	0.125 µg/mL (≈ 0.263 µM)	1.5 µg/mL (≈ 3.15 µM)	16 µg/mL (≈ 33.6 µM)	0.125 µg/mL (≈ 0.263 µM)	–	–	–	–	–	–	–
CC1(C)S[C@@H]2[C@H](NC(=O)[C@H](N)c3ccc(O)cc3)C(=O)N2[C@H]1C(=O)O [AMOXICILLIN]	4 µg/mL (≈ 10.9 µM)	> 512 µg/mL	> 512 µg/mL	4 µg/mL (≈ 10.9 µM)	> 512 µg/mL	–	> 512 µg/mL	> 512 µg/mL	–	> 512 µg/mL	4 µg/mL	> 512 µg/mL	> 512 µg/mL	> 512 µg/mL	> 512 µg/mL	4 µg/mL
C[C@H]1[C@H](NC(=O)/C(=N\OC(C)(C)C(=O)O)c2csc(N)n2)C(=O)N1S(=O)(=O)O [AZTREONAM]	–	–	–	–	4 µg/mL (≈ 9.19 µM)	0.12 µg/mL (≈ 0.276 µM)	–	–	–	–	–	–	–	–	–	–
CO/N=C(\C(=O)N[C@@H]1C(=O)N2C(C(=O)O)=C(COC(C)=O)CS[C@H]12)c1csc(N)n1 [CEFOTAXIME]	0.12 µg/mL (≈ 0.263 µM)	64 µg/mL (≈ 141 µM)	64 µg/mL (≈ 141 µM)	0.12 µg/mL (≈ 0.263 µM)	> 512 µg/mL	64 µg/mL (≈ 141 µM)	64 µg/mL (≈ 141 µM)	> 512 µg/mL	32 µg/mL (≈ 70.3 µM)	–	–	–	–	–	–	–
CO[C@@]1(NC(=O)Cc2cccs2)C(=O)N2C(C(=O)O)=C(COC(N)=O)CS[C@@H]21 [CEFOXITIN]	4 µg/mL (≈ 9.36 µM)	256 µg/mL (≈ 599 µM)	256 µg/mL (≈ 599 µM)	4 µg/mL (≈ 9.36 µM)	> 512 µg/mL	256 µg/mL (≈ 599 µM)	256 µg/mL (≈ 599 µM)	> 512 µg/mL	256 µg/mL (≈ 599 µM)	–	–	–	–	–	–	–
CO/N=C(\C(=O)N[C@@H]1C(=O)N2C(C(=O)[O-])=C(C[n+]3cccc4c3CCC4)CS[C@H]12)c1csc(N)n1 [CEFPIROME]	0.12 µg/mL (≈ 0.233 µM)	2 µg/mL (≈ 3.89 µM)	2 µg/mL (≈ 3.89 µM)	0.06 µg/mL (≈ 0.117 µM)	32 µg/mL (≈ 62.2 µM)	32 µg/mL (≈ 62.2 µM)	2 µg/mL (≈ 3.89 µM)	64 µg/mL (≈ 124 µM)	32 µg/mL (≈ 62.2 µM)	–	–	–	–	–	–	–
CC(C)(O/N=C(\C(=O)N[C@@H]1C(=O)N2C(C(=O)[O-])=C(C[n+]3ccccc3)CS[C@H]12)c1csc(N)n1)C(=O)O [CEFTAZIDIME]	0.06 µg/mL (≈ 0.11 µM)	32 µg/mL (≈ 58.5 µM)	32 µg/mL (≈ 58.5 µM)	0.06 µg/mL (≈ 0.11 µM)	> 512 µg/mL	512 µg/mL (≈ 937 µM)	32 µg/mL (≈ 58.5 µM)	128 µg/mL (≈ 234 µM)	512 µg/mL (≈ 937 µM)	–	–	–	–	–	–	–

Reference: ChEMBL document CHEMBL1212781, “VIM-19, a metallo-beta-lactamase with increased carbapenemase activity from Escherichia coli and Klebsiella pneumoniae” (2010)
